Data taken from ChEMBL document CHEMBL2380254, “Optimization of tocotrienols as antiproliferative and antimigratory leads” (Eur J Med Chem, 2013).

Assays:
COLO 205 = test: Growth inhibition of human COLO205 cells assessed as cell growth at 10 uM after 48 hrs by sulforhodamine B assay; format: functional; details: COLO 205, 48 h, read-out: Activity
In short: (§1)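 NCI-60 single-dose screen at 10 µM: cells in RPMI 1640 with 5% FBS, preincubated 24 h, then exposed 48 h at 37 °C. TCA fixation (16% final for suspension cells), SRB staining, absorbance 515 nm. Percent growth relative to time-zero and untreated control plates; negative values indicate cell kill.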

[1] = Growth inhibition of human HCC2998 cells assessed as cell growth at 10 uM after 48 hrs by sulforhodamine B assay; format: functional; details: HCC 2998, 48 h, read-out: Activity; in short: as §1
SNB-19 [2] = test: Growth inhibition of human SNB19 cells assessed as cell growth at 10 uM after 48 hrs by sulforhodamine B assay; format: functional; details: SNB-19, 48 h, read-out: Activity
In short: (§2)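 Single-dose NCI-60 test at 10 µM. Cells were grown in RPMI 1640 with 5% FBS and 2 mM L-glutamine, preincubated 24 h, with T0 plates TCA-fixed. Exposure was 48 h at 37 °C, 5% CO2. Cells were fixed with cold TCA (final 10%, 4 °C, 60 min), stained with SRB and read at 515 nm. Percent growth was taken relative to T0 and untreated control; negative values denote cell kill.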

PC-3 = test: Growth inhibition of human PC3 cells assessed as cell growth at 10 uM after 48 hrs by sulforhodamine B assay; format: functional; details: PC-3, 48 h, read-out: Activity
In short: (§3)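 Single-dose NCI-60 screen: adherent cells in RPMI 1640 with 5% FBS were exposed to 10 µM for 48 h at 37 °C after a 24 h preincubation. They were fixed in situ with cold TCA (10% final), stained with 0.4% SRB in 1% acetic acid, solubilized in 10 mM Tris base, and read at 515 nm. Percent growth was taken relative to time-zero and control plates.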

MDA-MB-231 = test: Antiproliferative activity against human MDA-MB-231 cells by MTT assay; format: functional, cell-based
In short: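 Cells plated at 8 × 10^3/well (MDA-MB-231) or 10^4/well (MCF7) in 96-well plates. Compounds fed in media with 5% FBS (MDA-MB-231) or 1% FBS (MCF7). MTT read-out of viable cells.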

SR = test: Growth inhibition of human SR cells assessed as cell growth at 10 uM after 48 hrs by sulforhodamine B assay; format: functional; details: read-out: Activity
In short: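 Suspension line in RPMI 1640 with 5% FBS, single 10 µM dose for 48 h. Settled cells were fixed with TCA (final 16%), then SRB-stained and read at 515 nm. Percent growth was taken versus T0 and control; negative values denote cytotoxicity.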

MDA-MB-435 = test: Growth inhibition of human MDA-MB-435 cells assessed as cell growth at 10 uM after 48 hrs by sulforhodamine B assay; format: functional; details: MDA-MB-435, 48 h, read-out: Activity; in short: as §3
Malme-3M = test: Growth inhibition of human MALME-3M cells assessed as cell growth at 10 uM after 48 hrs by sulforhodamine B assay; format: functional; details: read-out: Activity; in short: as §3
OVCAR-3 = test: Growth inhibition of human OVCAR3 cells after 48 hrs by sulforhodamine B assay; format: functional; details: OVCAR-3, 48 h
In short: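 NCI-60 panel cells grown in RPMI 1640 with 5% FBS and 2 mM L-glutamine, seeded at 5000–40,000 cells/well and preincubated 24 h. Five 10-fold dilutions (0.001–100 µM) from DMSO stocks were added for 48 h at 37 °C. Adherent cells were fixed with cold TCA (10% final) for 60 min at 4 °C, stained with 0.4% SRB, and read at 515 nm. GI50 was set where 100×(T−T0)/(C−T0)=50.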

SF-295 = test: Growth inhibition of human SF295 cells assessed as cell growth at 10 uM after 48 hrs by sulforhodamine B assay; format: functional; details: SF-295, 48 h, read-out: Activity; in short: as §3
[3] = Growth inhibition of human EKVX cells after 48 hrs by sulforhodamine B assay; format: functional
In short: (§4)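 NCI-60 screen: cells in RPMI 1640 with 5% FBS and 2 mM glutamine, 5000–40,000 cells/well, preincubated 24 h. Five concentrations (10-fold dilutions; 100 to 0.001 µM) applied for 48 h at 37 °C. TCA fixation, SRB stain, absorbance at 515 nm. Time-zero plates included; GI50 where 100×(T−T0)/(C−T0)=50.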

RPMI-8226 = test: Growth inhibition of human RPMI8226 cells assessed as cell growth at 10 uM after 48 hrs by sulforhodamine B assay; format: functional; details: RPMI-8226, 48 h, read-out: Activity
In short: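 Single 10 µM dose applied to suspension cells in RPMI 1640 with 5% FBS and 2 mM L-glutamine for 48 h at 37 °C. Settled cells were fixed with 80% TCA (16% final), stained with SRB, and read at 515 nm. Percent growth was calculated against time-zero and untreated control optical densities.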

NCI-H23 = test: Growth inhibition of human NCI-H23 cells assessed as cell growth at 10 uM after 48 hrs by sulforhodamine B assay; format: functional; details: NCI-H23, 48 h, read-out: Activity; in short: as §3
U-251 = test: Growth inhibition of human U251 cells after 48 hrs by sulforhodamine B assay; format: functional; details: U-251, 48 h
In short: (§5)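 NCI-60 five-dose screen. Cells were grown in RPMI 1640 with 5% FBS and 2 mM L-glutamine, plated at 5000–40,000 cells/well and incubated 24 h before dosing, with T0 plates TCA-fixed. DMSO stocks were diluted to doses of […] and exposed 48 h at 37 °C, 5% CO2. Cells were fixed with cold TCA (final 10%, 60 min, 4 °C), stained with 0.4% SRB in 1% acetic acid for 10 min, solubilized in 10 mM trizma base and read at 515 nm. GI50 is where 100×(T−T0)/(C−T0)=50.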

SK-MEL-2 = test: Growth inhibition of human SK-MEL-2 cells assessed as cell growth at 10 uM after 48 hrs by sulforhodamine B assay; format: functional; details: SK-MEL-2, 48 h, read-out: Activity; in short: as §3
UO-31 = test: Growth inhibition of human UO31 cells assessed as cell growth at 10 uM after 48 hrs by sulforhodamine B assay; format: functional; details: UO-31, 48 h, read-out: Activity; in short: as §2
A498 = test: Growth inhibition of human A498 cells assessed as cell growth at 10 uM after 48 hrs by sulforhodamine B assay; format: functional; details: A498, 48 h, read-out: Activity; in short: as §1
ACHN = test: Growth inhibition of human ACHN cells after 48 hrs by sulforhodamine B assay; format: functional; in short: as §4
IGROV-1 = test: Growth inhibition of human IGROV1 cells assessed as cell growth at 10 uM after 48 hrs by sulforhodamine B assay; format: functional; details: IGROV-1, 48 h, read-out: Activity; in short: as §1
SNB-19 [4] = test: Growth inhibition of human SNB19 cells after 48 hrs by sulforhodamine B assay; format: functional; details: SNB-19, 48 h; in short: as §5
NCI-H460 = test: Growth inhibition of human NCI-H460 cells assessed as cell growth at 10 uM after 48 hrs by sulforhodamine B assay; format: functional; details: NCI-H460, 48 h, read-out: Activity; in short: as §3

| Structure (SMILES) | growth at 10 µM (COLO 205) | growth at 10 µM [1] | growth at 10 µM (SNB-19 [2]) | growth at 10 µM (PC-3) | IC50 (MDA-MB-231) | growth at 10 µM (SR) | growth at 10 µM (MDA-MB-435) | growth at 10 µM (Malme-3M) | GI50 (OVCAR-3) | growth at 10 µM (SF-295) | GI50 [3] | growth at 10 µM (RPMI-8226) | growth at 10 µM (NCI-H23) | GI50 (U-251) | growth at 10 µM (SK-MEL-2) | growth at 10 µM (UO-31) | growth at 10 µM (A498) | GI50 (ACHN) | growth at 10 µM (IGROV-1) | GI50 (SNB-19 [4]) | also measured |
| --- | --- | --- | --- | --- | --- | --- | --- | --- | --- | --- | --- | --- | --- | --- | --- | --- | --- | --- | --- | --- | --- |
| CC(C)=CCC/C(C)=C/CC/C(C)=C/CC[C@]1(C)CCc2c3c(c(C)c(C)c2O1)OCN(CCCCCO)C3 | 68.7% | 60.8% | 86.5% | 71.8% | > 50 µM | -44.4% | 35.5% | 106% | 6.71 µM | 92.7% | 6.08 µM | 1.02% | 94.5% | 5.71 µM | 107% | 64.6% | 97.4% | 5.74 µM | 63.7% | 5.99 µM | growth at 10 µM (NCI-H460): -49.6% |
| CC(C)=CCC/C(C)=C/CC/C(C)=C/CC[C@]1(C)CCc2c3c(cc(C)c2O1)OCN(CCCCCO)C3 | 3.96% | -48.5% | 82% | 63.7% | 9 µM | -16.9% | 44.7% | 116% | 6.71 µM | 103% | 6.08 µM | -16.3% | 92.9% | 5.71 µM | 117% | 50.4% | 89.7% | 5.74 µM | 53.1% | 5.99 µM | growth at 10 µM (NCI-H460): -70.2% |
| CC(C)=CCC/C(C)=C/CC/C(C)=C/CC[C@]1(C)CCc2c3c(cc(C)c2O1)OCN(CCCCCCO)C3 | -79.6% | -89.1% | -6.48% | -31.4% | > 5 µM | -38% | -48.1% | -50.2% | 0.702 µM | -74.7% | 5.31 µM | 35.4% | -22.3% | 0.536 µM | 62.4% | -37.8% | 121% | 2.29 µM | -73.7% | 0.632 µM | growth at 10 µM (NCI-H460): -15.7% |
| CC(C)=CCC/C(C)=C/CC/C(C)=C/CC[C@]1(C)CCc2c3c(c(C)c(C)c2O1)OCN(CCCCO)C3 | -16% | -61.8% | 71.3% | 71.8% | 13.8 µM | -11.1% | 53.9% | 93.3% | 3.85 µM | 97.2% | > 10 µM | 91.9% | 93.5% | 1.55 µM | 95.8% | 50.7% | 116% | > 10 µM | 48.2% | 3.03 µM | growth at 10 µM (NCI-H460): 4.31% |
| CC(C)=CCC/C(C)=C/CC/C(C)=C/CC[C@]1(C)CCc2c3c(cc(C)c2O1)OCN(CCCO)C3 | -92.5% | -82.9% | 4.52% | 50.8% | > 10 µM | -32.1% | -24% | 110% | 2.11 µM | 74% | 5.11 µM | 2.29% | 51.9% | 1.72 µM | 107% | 59.4% | 106% | 1.75 µM | -6.58% | 1.64 µM | growth at 10 µM (NCI-H460): -75.1% |
